≈ marks a conversion by molar mass, not a printed value.

The first assay deals with B16. The assay can be described thus: Cytotoxic activity against mouse melanoma cell culture(B-16). The format is functional, cell-based. The method in brief:
(§1)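 10^4 B16 or L-1210 (ATCC 219) cells were seeded per well in DMEM with 5% bovine serum and grown 48 h at 37 °C under 5% CO2. Agents from 10 mg/mL stocks in 95% ethanol or DMSO were added as 2× medium, then 48 h more. L-1210 cells were dispersed by pipetting; B16 were detached with 0.01% trypsin/0.1% EDTA for 5 min at 37 °C. Cells were counted by hemocytometer or Coulter counter, and the dose halving the count versus untreated controls was read from the count–concentration plot.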
Usually IC50 stands for the concentration that inhibits the measured activity by half. Higher therefore signals lower potency. For the molecule `NC1=CC(=O)c2ccc(-c3cc(C(=O)O)ccc3N)nc2C1=O`, the IC50 is greater than 20 mg/L.

Take `NC1=CC(=O)c2cccnc2C1=O`: the half-inhibitory concentration (IC50) was determined as 0.4 mg/L (≈ 2.3 µM).

Molecule `COC1=C(N)C(=O)c2nc(-c3ccccn3)ccc2C1=O` had an IC50 of 0.45 mg/L (≈ 1.6 µM).

In turn, `COC1=C(N)C(=O)c2ncccc2C1=O` gave an IC50 of 1.2 mg/L (≈ 5.88 µM).

`COC(=O)c1[nH]c(C(=O)OC)c(C)c2c3ccccc3nc1-2` came in with an IC50 greater than 25 mg/L.

Regarding `COC(=O)c1cccc(-c2ccc3c(n2)C(=O)C(=N)C=C3O)n1`, the IC50 was 0.9 mg/L (≈ 2.91 µM).

Molecule `COC(=O)c1nc(C(C)=O)c2[nH]c3ccccc3c2c1C` had an IC50 greater than 25 mg/L.

For the next assay, the system named is Pseudomonas aeruginosa. The assay is described as follows: Antimicrobial activity was determined against Pseudomonas aeruginosa ATCC 27853 cells. The format is functional. The method in brief:
(§2)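 MICs (µg/mL) were determined by agar dilution/streak against S. aureus ATCC 13709, E. coli ATCC 9637, S. gallinarum ATCC 9184, K. pneumoniae ATCC 10031, M. smegmatis ATCC 607, P. aeruginosa ATCC 27853 and C. albicans ATCC 10231.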
One may read the MIC as the lowest concentration that inhibits growth of the organism. In turn, `NC1=CC(=O)c2ccc(-c3cc(C(=O)O)ccc3N)nc2C1=O` returned an MIC greater than 50 mg/L.

In turn, `NC1=CC(=O)c2cccnc2C1=O` had an MIC greater than 100 mg/L.

`COC1=C(N)C(=O)c2nc(-c3ccccn3)ccc2C1=O` yielded an MIC greater than 100 mg/L.

As to `COC1=C(N)C(=O)c2ncccc2C1=O`, the MIC is greater than 100 mg/L.

Molecule `COC(=O)c1[nH]c(C(=O)OC)c(C)c2c3ccccc3nc1-2` came in with an MIC greater than 50 mg/L.

On to `COC(=O)c1cccc(-c2ccc3c(n2)C(=O)C(=N)C=C3O)n1`, for which the MIC was greater than 50 mg/L.

As for `COC(=O)c1nc(C(C)=O)c2[nH]c3ccccc3c2c1C`, the MIC was greater than 50 mg/L.

In the next assay the test system is Escherichia coli. The assay is described as follows: Antimicrobial activity was determined against Escherichia coli ATCC 9637. It is filed as functional. In short, it runs like this:
as §2
In turn, `NC1=CC(=O)c2ccc(-c3cc(C(=O)O)ccc3N)nc2C1=O` had an MIC greater than 50 mg/L.

As for `NC1=CC(=O)c2cccnc2C1=O`, it took 50 mg/L (≈ 287 µM) to inhibit growth (MIC).

Molecule `COC1=C(N)C(=O)c2nc(-c3ccccn3)ccc2C1=O` gave an MIC greater than 100 mg/L.

`COC1=C(N)C(=O)c2ncccc2C1=O` displayed an MIC greater than 50 mg/L.

As for `COC(=O)c1[nH]c(C(=O)OC)c(C)c2c3ccccc3nc1-2`, the MIC was greater than 50 mg/L.

With `COC(=O)c1cccc(-c2ccc3c(n2)C(=O)C(=N)C=C3O)n1`, the MIC is greater than 50 mg/L.

On to `COC(=O)c1nc(C(C)=O)c2[nH]c3ccccc3c2c1C`, for which the MIC is greater than 50 mg/L.

The next assay concerns CCRF-CEM. The assay is described as follows: Cytotoxic activity against human lymphoblastic leukemia cell culture (CCRF-CEM). It is filed as functional, cell-based.
The molecule `NC1=CC(=O)c2ccc(-c3cc(C(=O)O)ccc3N)nc2C1=O` returned an IC50 of 14.6 mg/L (≈ 47.2 µM).

`NC1=CC(=O)c2cccnc2C1=O` gave an IC50 of 0.3 mg/L (≈ 1.72 µM).

As to `COC1=C(N)C(=O)c2nc(-c3ccccn3)ccc2C1=O`, the IC50 worked out at 0.5 mg/L (≈ 1.78 µM).

Molecule `COC1=C(N)C(=O)c2ncccc2C1=O` gave an IC50 of 0.2 mg/L (≈ 0.98 µM).

In turn, `COC(=O)c1[nH]c(C(=O)OC)c(C)c2c3ccccc3nc1-2` had an IC50 of 16.8 mg/L (≈ 56.3 µM).

The molecule `COC(=O)c1cccc(-c2ccc3c(n2)C(=O)C(=N)C=C3O)n1` gave an IC50 of 0.1 mg/L (≈ 0.323 µM).

The next assay has as its system L1210. The assay is described as follows: Cytotoxic activity against mouse lymphoblastic leukemia cell culture (L-1210). It is filed as functional, cell-based. In short, it runs like this:
as §1
The molecule `NC1=CC(=O)c2ccc(-c3cc(C(=O)O)ccc3N)nc2C1=O` came in with an IC50 greater than 20 mg/L.

As to `COC1=C(N)C(=O)c2nc(-c3ccccn3)ccc2C1=O`, the IC50 was determined as 0.3 mg/L (≈ 1.07 µM).

Regarding `COC1=C(N)C(=O)c2ncccc2C1=O`, half-maximal inhibition (IC50) required 1 mg/L (≈ 4.9 µM).

For `COC(=O)c1[nH]c(C(=O)OC)c(C)c2c3ccccc3nc1-2`, the IC50 was greater than 25 mg/L.

`COC(=O)c1cccc(-c2ccc3c(n2)C(=O)C(=N)C=C3O)n1` displayed an IC50 of 0.4 mg/L (≈ 1.29 µM).

Regarding `COC(=O)c1nc(C(C)=O)c2[nH]c3ccccc3c2c1C`, the IC50 was greater than 25 mg/L.

The test system of a further assay is P388. The assay can be described thus: Cytotoxic activity against P388 mouse leukemia cell culture (9PS(P388)). It is filed as functional, cell-based. The method in brief:
(§3)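 P388 (9PS, NCI-supplied line) and 9KB IC50s (µg/mL) followed NCI cell culture protocols. Samples were run in duplicate, and growth was compared with untreated controls. IC50 was extrapolated from a least-squares fit of the dose–response curve.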
Molecule `NC1=CC(=O)c2ccc(-c3cc(C(=O)O)ccc3N)nc2C1=O` returned an IC50 of 5 mg/L (≈ 16.2 µM).

In the case of `NC1=CC(=O)c2cccnc2C1=O`, 0.19 mg/L (≈ 1.09 µM) corresponded to half-maximal inhibition (IC50).

`COC1=C(N)C(=O)c2nc(-c3ccccn3)ccc2C1=O`: half-maximal inhibition (IC50) required 0.034 mg/L (≈ 0.121 µM).

In the case of `COC1=C(N)C(=O)c2ncccc2C1=O`, the IC50 came out at 0.22 mg/L (≈ 1.08 µM).

In the case of `COC(=O)c1cccc(-c2ccc3c(n2)C(=O)C(=N)C=C3O)n1`, the IC50 was found to be 3.9 mg/L (≈ 12.6 µM).

The subject of another assay is Staphylococcus aureus. The assay is described as follows: Antimicrobial activity was determined against Staphylococcus aureus ATCC 13709. It is filed as functional. The method in brief: as §2
`NC1=CC(=O)c2ccc(-c3cc(C(=O)O)ccc3N)nc2C1=O` had a minimal inhibitory concentration (MIC) greater than 50 mg/L.

As for `NC1=CC(=O)c2cccnc2C1=O`, the minimum inhibitory concentration (MIC) came out at 12.5 mg/L (≈ 71.8 µM).

Molecule `COC1=C(N)C(=O)c2nc(-c3ccccn3)ccc2C1=O` displayed an MIC of 1.56 mg/L (≈ 5.55 µM).

`COC1=C(N)C(=O)c2ncccc2C1=O` displayed an MIC of 6.25 mg/L (≈ 30.6 µM).

The molecule `COC(=O)c1[nH]c(C(=O)OC)c(C)c2c3ccccc3nc1-2` registered an MIC greater than 50 mg/L.

In turn, `COC(=O)c1cccc(-c2ccc3c(n2)C(=O)C(=N)C=C3O)n1` came in with an MIC of 6.25 mg/L (≈ 20.2 µM).

In the case of `COC(=O)c1nc(C(C)=O)c2[nH]c3ccccc3c2c1C`, the MIC was greater than 50 mg/L.

In the next assay the test system is Epidermoid carcinoma cell line. The assay is described as follows: Cytotoxic activity against human epidermoid carcinoma of the nasopharynx (9KB). It is filed as functional, cell-based. In short, it runs like this:
as §3
Molecule `NC1=CC(=O)c2ccc(-c3cc(C(=O)O)ccc3N)nc2C1=O` yielded an IC50 greater than 10 mg/L.

The molecule `NC1=CC(=O)c2cccnc2C1=O` showed an IC50 of 0.74 mg/L (≈ 4.25 µM).

As for `COC1=C(N)C(=O)c2nc(-c3ccccn3)ccc2C1=O`, the IC50 was determined as 0.33 mg/L (≈ 1.17 µM).

Regarding `COC1=C(N)C(=O)c2ncccc2C1=O`, the IC50 was found to be 1.9 mg/L (≈ 9.31 µM).

For `COC(=O)c1cccc(-c2ccc3c(n2)C(=O)C(=N)C=C3O)n1`, half-maximal inhibition (IC50) was put at 0.17 mg/L (≈ 0.55 µM).

The subject of a further assay is Salmonella enterica subsp. enterica serovar Gallinarum. The assay is described as follows: Antimicrobial activity was determined against Salmonella gallinarum ATCC 9184. The format is functional. In short, it runs like this:
as §2
Molecule `NC1=CC(=O)c2ccc(-c3cc(C(=O)O)ccc3N)nc2C1=O` had an MIC greater than 50 mg/L.

Molecule `NC1=CC(=O)c2cccnc2C1=O` came in with an MIC of 50 mg/L (≈ 287 µM).

The molecule `COC1=C(N)C(=O)c2nc(-c3ccccn3)ccc2C1=O` registered an MIC greater than 100 mg/L.

For `COC1=C(N)C(=O)c2ncccc2C1=O`, the MIC is greater than 50 mg/L.

Take `COC(=O)c1[nH]c(C(=O)OC)c(C)c2c3ccccc3nc1-2`: the MIC is greater than 50 mg/L.

As to `COC(=O)c1cccc(-c2ccc3c(n2)C(=O)C(=N)C=C3O)n1`, the MIC was greater than 50 mg/L.

With `COC(=O)c1nc(C(C)=O)c2[nH]c3ccccc3c2c1C`, the MIC was greater than 50 mg/L.

The subject of a further assay is Mycolicibacterium smegmatis. The assay can be described thus: Antimicrobial activity was determined against Mycobacterium smegmatis ATCC 607. The format is functional. The method in brief:
as §2
With `NC1=CC(=O)c2ccc(-c3cc(C(=O)O)ccc3N)nc2C1=O`, the MIC was greater than 50 mg/L.

Take `NC1=CC(=O)c2cccnc2C1=O`: 12.5 mg/L (≈ 71.8 µM) was the least that counted as inhibitory (MIC).

As to `COC1=C(N)C(=O)c2nc(-c3ccccn3)ccc2C1=O`, the MIC came to 1.56 mg/L (≈ 5.55 µM).

On to `COC1=C(N)C(=O)c2ncccc2C1=O`, for which the MIC is 50 mg/L (≈ 245 µM).

`COC(=O)c1[nH]c(C(=O)OC)c(C)c2c3ccccc3nc1-2` returned an MIC greater than 50 mg/L.

As for `COC(=O)c1cccc(-c2ccc3c(n2)C(=O)C(=N)C=C3O)n1`, the MIC was 6.25 mg/L (≈ 20.2 µM).

Turning to `COC(=O)c1nc(C(C)=O)c2[nH]c3ccccc3c2c1C`, the MIC is greater than 50 mg/L.

Another assay deals with Candida albicans. The assay can be described thus: Antimicrobial activity was determined against Candida albicans ATCC 10231. The format is functional. The method in brief:
as §2
In turn, `NC1=CC(=O)c2ccc(-c3cc(C(=O)O)ccc3N)nc2C1=O` returned an MIC greater than 50 mg/L.

In turn, `NC1=CC(=O)c2cccnc2C1=O` came in with an MIC of 50 mg/L (≈ 287 µM).

The molecule `COC1=C(N)C(=O)c2nc(-c3ccccn3)ccc2C1=O` registered an MIC of 3.12 mg/L (≈ 11.1 µM).

In the case of `COC1=C(N)C(=O)c2ncccc2C1=O`, the MIC amounted to 50 mg/L (≈ 245 µM).

As to `COC(=O)c1[nH]c(C(=O)OC)c(C)c2c3ccccc3nc1-2`, the MIC was greater than 50 mg/L.

As to `COC(=O)c1cccc(-c2ccc3c(n2)C(=O)C(=N)C=C3O)n1`, the MIC is greater than 50 mg/L.

Molecule `COC(=O)c1nc(C(C)=O)c2[nH]c3ccccc3c2c1C` yielded an MIC greater than 50 mg/L.

In another assay the test system is Klebsiella pneumoniae. The assay is described as follows: Antimicrobial activity was determined against Klebsiella pneumoniae ATCC 10031. The format is functional. The method in brief:
as §2
The molecule `NC1=CC(=O)c2ccc(-c3cc(C(=O)O)ccc3N)nc2C1=O` gave an MIC greater than 50 mg/L.

`NC1=CC(=O)c2cccnc2C1=O` displayed an MIC of 50 mg/L (≈ 287 µM).

`COC1=C(N)C(=O)c2nc(-c3ccccn3)ccc2C1=O` returned an MIC of 25 mg/L (≈ 88.9 µM).

Regarding `COC1=C(N)C(=O)c2ncccc2C1=O`, the MIC turned out to be 50 mg/L (≈ 245 µM).

`COC(=O)c1[nH]c(C(=O)OC)c(C)c2c3ccccc3nc1-2` yielded an MIC greater than 50 mg/L.

In turn, `COC(=O)c1cccc(-c2ccc3c(n2)C(=O)C(=N)C=C3O)n1` showed an MIC of 50 mg/L (≈ 162 µM).

Molecule `COC(=O)c1nc(C(C)=O)c2[nH]c3ccccc3c2c1C` showed an MIC greater than 50 mg/L.
